High-throughput results deposited in PubChem BioAssay by Broad Institute.
Rows were chosen to be rich in hits. Some 0.86% of all compounds tested hit in one or more screens of this group.
Rtt109 HAT inh: blocks Candida albicans Rtt109/Vps75 acetyltransferase activity; AID 540336; inhibition, % at 34.9 µM; Q5AAJ8; purified Rtt109/Vps75, ThioGlo CoA-SH fluorescence, 4 h; 0.16% of 330,000 active;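 active = inhibition of at least 50% in every replicate; inconclusive = best replicate reaches 50% inhibition but some replicates fall short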
Target sequence (Q5AAJ8 whole entry, looked up): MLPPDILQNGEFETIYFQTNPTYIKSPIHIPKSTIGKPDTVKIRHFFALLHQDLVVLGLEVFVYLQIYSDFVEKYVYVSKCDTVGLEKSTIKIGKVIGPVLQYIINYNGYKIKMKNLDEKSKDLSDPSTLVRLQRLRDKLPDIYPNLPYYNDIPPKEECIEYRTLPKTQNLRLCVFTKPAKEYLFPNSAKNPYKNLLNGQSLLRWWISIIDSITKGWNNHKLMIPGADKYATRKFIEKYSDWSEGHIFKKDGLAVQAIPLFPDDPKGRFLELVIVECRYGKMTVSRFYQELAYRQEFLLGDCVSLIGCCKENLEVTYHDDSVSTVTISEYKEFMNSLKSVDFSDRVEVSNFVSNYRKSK
ERAP1 HTS inh: inhibitors of human ERAP1 aminopeptidase; AID 652197; recombinant ERAP1, Leu-AMC fluorescence, 60 min; inhibition, % at 10.7 µM; 0.15% of 340,000 active; Q9NZ08;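 active = mean replicate inhibition of at least 30%, or all replicates individually reaching that 30% level; inactive = mean below 30% and not every replicate reaching it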
miR-122 sensor: blocks miR-122 activity in Huh7 sensor cells | Huh7 miR-122 Renilla luciferase sensor, 48 h; neutral wells = 0, positive control = 100 | activation (reporter increase), % at 12.5 µM | 0.3% of 340,000 active | AID 602342;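 active = mean replicate activation score at least 90 and every replicate individually at or above 90; inconclusive = only one of the two criteria met; inactive = neither criterion met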;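 also: higher luciferase means less miR-122 activity so hits act as miR-122 inhibitors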
S100A4 MyoIIA: S100A4-myosin IIA interaction inhibition | S100A4/TAMRA-MyoIIA peptide fluorescence polarization | inhibition, % at 10.7 µM | 0.14% of 360,000 active;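 active = mean inhibition of at least 70% across replicates, with every replicate also reaching that level; inconclusive = mean inhibition reaches 70% but some replicates fall short; inactive = mean inhibition below 70%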
Target sequence (P26447 whole entry, looked up): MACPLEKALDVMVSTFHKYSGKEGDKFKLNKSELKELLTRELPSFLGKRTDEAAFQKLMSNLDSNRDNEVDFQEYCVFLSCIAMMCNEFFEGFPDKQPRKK
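Assay system: human S100A4 monomer with TAMRA-labelled myosin IIA peptide / Buffer or medium: Calcium-containing HEPES buffer, pH 7.2 / Reagent: TAMRA-labelled myosin IIA heavy-chain peptide probe, 5 nM / Compound: one dose per compound / Timing: polarization read 5 min after assay mix addition, stable 5–60 min / Benchmarks: neutral control DMSO, positive control TFP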
AF4-AF9 inh: blocks AF4 peptide binding to human AF9; P42568; AlphaScreen, biotin-AF4 peptide binding to FLAG-AF9; inhibition, % at 10 µM; 0.47% of 350,000 active;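 active = every replicate reaching a set inhibition limit, whatever the replicate mean, cut at about 25% in these data; inconclusive = mean inhibition reaches that limit but some replicates miss it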
Numbers stand for hits; n = inactive; u = inconclusive; x = no result shown; [ ] = remark or other dose.

SMILES	Rtt109 HAT inh	ERAP1 HTS inh	miR-122 sensor	S100A4 MyoIIA	AF4-AF9 inh
CC(=O)N(C)C[C@H]1Oc2ncc(-c3cccc(F)c3)cc2C(=O)N([C@H](C)CO)C[C@@H]1C	x	n	n	n	n
CN(Cc1ccccc1)S(=O)(=O)c1ccc(NC(=S)NC(=O)C2CCCC2)cc1	n	n	124	n	n
FC(F)(F)c1nnc2c(Sc3ccccc3)nc3ccc(Cl)cc3n12	n	x	307.2	x	x
CN(C)CCCNC(=O)C[C@H]1C[C@H](C(=O)N2CCCCC2)[C@@]2(CCc3ccccc3)c3[nH]c4cc(-c5ccco5)ccc4c3CCN2C1=O	n	n	n	n	52.9
CC1=NN(c2ccccc2)C(=O)/C1=C\C=C1/N(C)c2ccccc2C1(C)C	x	n	x	n	35.9
CCN(CC)CCSc1nc(O)c(-c2ccccc2)c(=O)n1-c1ccccc1	n	n	n	n	n
O=C(C[C@@H]1C=C[C@@H](NC(=O)Nc2ccc(F)cc2)[C@H](CO)O1)NCc1cccc(F)c1	x	n	x	n	n
COc1ccc(/C=C2\C(=O)NCC(=O)N2C)cc1	n	86	n	n	n
O=C(Cc1ccccc1)N/N=C/c1cc(Br)cc(Cl)c1O	n	n	x	n	n
Cc1cc(C)c(S(=O)(=O)NCc2ccccn2)cc1C	n	n	100.6	n	n
CCCNC(=O)C[C@@H]1CC[C@@H]2[C@@H](COc3ccc(NC(=O)c4cccc(F)c4)cc3C(=O)N2C)O1	x	n	n	n	n
CC1CCCC(NS(=O)(=O)c2cccc3nsnc23)C1C (stereo unspecified)	55.3	n	n	n	n
CCC(=O)Nc1ccc2c(c1)C(=O)N(C)C[C@H](OC)[C@H](C)CN(C(=O)CC1CC1)[C@@H](C)CO2	x	n	n	n	n
CN(C)c1ccc(CNc2ccc3c(c2)ncn3C(C)(C)C)cc1	n	n	x	n	35.4
CN1C(=CC=C2C=C(I)C(=O)C(I)=C2)C(C)(C)c2ccccc21	n	x	n	n	n
COc1ccc2c3c([nH]c2c1)[C@@H](CO)N(C(C)=O)CC31CN(Cc2ccccc2Cl)C1	x	n	x	n	29
Oc1ccc(N=Nc2c(O)ccc3ccccc23)cc1	n	n	n	n	n
COC(=O)c1c(NC(C)=O)sc(Cc2ccccc2)c1C	n	x	153	x	x
O=C(Nc1ccc(C(F)(F)F)cc1)N[C@@H]1C=C[C@@H](CC(=O)N2CCCCC2)O[C@H]1CO	x	n	n	n	n
CN1C(=O)c2cc(NC(=O)NCc3ccccc3)ccc2OC[C@@H]2O[C@@H](CC(=O)NCC3CCCCC3)CC[C@@H]21	x	n	120.0[16.7 µM]	n	n
Cc1ccc(NS(=O)(=O)c2cc(C(=O)NCCSc3ccc(C)cc3)ccc2C)cc1	n	x	114.8	x	x
C=C1c2cccc(O)c2C(O)=C2C(=O)[C@]3(O)C(O)=C(C(N)=O)C(=O)[C@@H](N(C)C)[C@@H]3[C@@H](O)[C@H]12	n	35	n	n	n
CCOc1ccccc1/C=N/N1CCN(Cc2ccccc2)CC1	n	n	n	n	27.5
CSS(=O)(=O)c1cccc2cccnc12	132.2	85.1	n	n	n
C[C@H](O)C#Cc1cnc2c(c1)C(=O)N([C@H](C)CO)C[C@H](C)[C@@H](CN(C)C(=O)c1ccccc1)O2	x	n	n	n	n
SMILES	Rtt109 HAT inh	ERAP1 HTS inh	miR-122 sensor	S100A4 MyoIIA	AF4-AF9 inh
C[C@@H]1CN([C@H](C)CO)C(=O)c2cc(NS(=O)(=O)c3ccc(Cl)cc3)ccc2O[C@@H](C)CCCCO[C@@H]1CN(C)C(=O)CCC(F)(F)F	x	n	n	n	n
C[C@H]1CCCCO[C@@H](CN(C)S(=O)(=O)c2cccs2)[C@@H](C)CN([C@@H](C)CO)C(=O)c2cc(NS(=O)(=O)c3ccccc3)ccc2O1	x	n	n	n	n
COc1ccc2nc3cc(Cl)ccc3c(Nc3ccc(O)c(CN4CCN(C)CC4)c3)c2c1	n	n	n	n	58.6
COc1ccc(C2CC(=O)Oc3c(C(CCN4CCCCC4)c4ccc(N(C)C)cc4)c(OC)cc(OC)c32)cc1 (stereo unspecified)	n	n	n	n	44
N=C(N)c1ccc(N=Nc2c(O)ccc3c2[nH]c2ccccc23)cc1	n	n	n	n	32
O=C(C[C@@H]1C=C[C@H](NC(=O)C2CCC2)[C@H](CO)O1)NC1CCC1	x	n	n	n	n
COc1ccc(Cc2nnc(NC(=O)c3ccc(OC)c(OC)c3)s2)cc1	n	n	n	n	n
CCN1CCn2c3c(c4cc(Cl)ccc42)CCCC31 (stereo unspecified)	n	x	n	n	n
CC(C)C#Cc1ccc2c(c1)O[C@@H](CN(C)Cc1cccnc1)[C@H](C)CN([C@@H](C)CO)S2(=O)=O	x	n	n	n	n
C[C@@H]1CN([C@@H](C)CO)C(=O)Cc2cc(NC(=O)Nc3ccc4c(c3)OCO4)ccc2O[C@H]1CN(C)Cc1ccc2c(c1)OCO2	x	n	n	n	25.4
CN1C(=O)c2cc(NC(=O)Cc3cccs3)ccc2OC[C@@H]2O[C@H](CC(=O)NCc3ccc(-c4ccccc4)cc3)CC[C@@H]21	x	n	188.3[16.7 µM]	n	n
COc1ccc2c3c([nH]c2c1)[C@H](CO)N(C(=O)CN(C)C)CC31CCN(Cc2ccncc2)CC1	x	n	x	n	n
COc1c(C(=O)Nc2ccc(Br)cn2)ccc2ccccc12	n	n	x	n	n
N#C[C@H]1[C@H](c2ccc(C3=CCCCC3)cc2)[C@@H](CO)N1C(=O)NC1CCCCC1	x	n	x	n	n
CN1CCCC1CCNc1ccc2c(=O)c3ccccc3oc2c1 (stereo unspecified)	n	179.7	x	n	n
C[C@H](CO)N1C[C@H](C)[C@H](CN(C)C(=O)Cc2ccccc2)Oc2cc(C#CC3(O)CCCC3)ccc2S1(=O)=O	x	n	n	n	n
Cc1nn(CC(=O)NCc2cccnc2)c(C)c1[N+](=O)[O-]	68	n	x	n	n
